Active and inactive are the calls of the source.
How the values were obtained:
Vibrio harveyi [1] = assay: Antimutagenic activity against Vibrio harveyi BB7X assessed as inhibition of NQNO-induced mutagenicity after 48 hrs; assay type: functional
Outline: (§1)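 V. harveyi cultures grown exponentially to A600 0.1 at 30 °C, exposed to test compound for 15 min, then to NQNO, and grown on to A600 0.3–0.4. 5 × 10⁶ cells plated on BOSS agar with neomycin (100, final). Neomycin-resistant colonies counted after 48 h at 30 °C. Result given as % inhibition of NQNO mutagenicity; three independent repeats.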

Mus musculus [2] = assay: Neurotoxicity in mouse at 30 mg/kg, ip after 0.5 hrs by rotarod test; assay type: toxicity, organism-based; conditions: in vivo
Outline: (§2)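 Mice were dosed ip with compound suspended in 0.5% methylcellulose. Rotarod: a 1 in. knurled rod turning at 6 rpm. Neurotoxicity was scored as failure to stay on the rod for at least 1 min in each of three trials. Results are given as the number of animals affected out of the number tested.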

Mus musculus [3] = assay: Anticonvulsant activity in mouse assessed as protection against maximal electric shock-induced seizures at 30 mg/kg, ip measured after 0.5 hrs; assay type: functional, organism-based
Outline: (§3)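 Mice dosed ip with suspension in 0.5% methylcellulose; maximal electroshock applied at the listed time after dosing. Protection = abolition of hindlimb tonic extension component of seizure; reported as animals protected/animals tested.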

Mus musculus [4] = assay: Anticonvulsant activity in mouse assessed as protection against subcutaneous pentylenetetrazol-induced seizures at 30 mg/kg, ip measured after 0.5 hrs; assay type: functional, organism-based
Outline: (§4)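 Mice dosed ip as 0.5% methylcellulose suspension; pentylenetetrazole 85 mg/kg in 0.9% NaCl injected subcutaneously into posterior midline, animals watched at least 30 min. Protection = no threshold seizure (single clonic spasm episode lasting ≥5 s); scored protected/tested.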

Mus musculus [5] = assay: Neurotoxicity in mouse at 30 mg/kg, ip after 4 hrs by rotarod test; assay type: toxicity, organism-based; conditions: in vivo; outline: as §2
Vibrio harveyi [6] = assay: Mutagenicity in Vibrio harveyi BB7XM assessed as number of colonies after 48 hrs (reference value: 14 no_unit); assay type: ADME, organism-based; conditions: in vivo
Outline: (§5)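 Vibrio harveyi mutagenicity test: test compound was added to exponentially growing cultures (A600 = 0.1, 30 °C) and grown to OD600 0.3–0.4. Then 5 × 10^6 cells were plated on BOSS agar with neomycin (final 100 µg/mL) and incubated 48 h at 30 °C. Neomycin-resistant colonies were counted. Triplicate; controls were water, DMSO and NQNO 40 ng/mL.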

Mus musculus [7] = assay: Neurotoxicity in mouse at 100 mg/kg, ip after 4 hrs by rotarod test; assay type: toxicity, organism-based; conditions: in vivo; outline: as §2
Mus musculus [8] = assay: Neurotoxicity in mouse at 10 mg/kg, ip after 0.5 hrs by rotarod test; assay type: toxicity, organism-based; conditions: in vivo; outline: as §2
Mus musculus [9] = assay: Neurotoxicity in mouse at 3 mg/kg, ip after 0.5 hrs by rotarod test; assay type: toxicity, organism-based; conditions: in vivo; outline: as §2
Mus musculus [10] = assay: Anticonvulsant activity in mouse assessed as protection against maximal electric shock-induced seizures at 10 mg/kg, ip measured after 0.5 hrs; assay type: functional, organism-based; outline: as §3
Vibrio harveyi [11] = assay: Mutagenicity in Vibrio harveyi BB7X assessed as number of colonies after 48 hrs (reference value: 15 to 16 no_unit); assay type: ADME, organism-based; conditions: in vivo; outline: as §5
Mus musculus [12] = assay: Anticonvulsant activity in mouse assessed as protection against maximal electric shock-induced seizures at 3 mg/kg, ip measured after 0.5 hrs; assay type: functional, organism-based; outline: as §3
Vibrio harveyi [13] = assay: Mutagenicity in Vibrio harveyi BB7 assessed as number of colonies after 48 hrs (reference value: 13 to 14 no_unit); assay type: ADME, organism-based; conditions: in vivo; outline: as §5
Vibrio harveyi [14] = assay: Antimutagenic activity against Vibrio harveyi BB7M assessed as inhibition of NQNO-induced mutagenicity after 48 hrs; assay type: functional; outline: as §1
Mus musculus [15] = assay: Anticonvulsant activity in mouse assessed as protection against maximal electric shock-induced seizures at 10 mg/kg, ip measured after 4 hrs; assay type: functional, organism-based; outline: as §3
Mus musculus [16] = assay: Neurotoxicity in mouse at 300 mg/kg, ip after 0.5 hrs by rotarod test; assay type: toxicity, organism-based; conditions: in vivo; outline: as §2
Vibrio harveyi [17] = assay: Antimutagenic activity against Vibrio harveyi BB7XM assessed as inhibition of NQNO-induced mutagenicity after 48 hrs; assay type: functional; outline: as §1
Mus musculus [18] = assay: Anticonvulsant activity in mouse assessed as protection against maximal electric shock-induced seizures at 3 mg/kg, ip measured after 4 hrs; assay type: functional, organism-based; outline: as §3
Mus musculus [19] = assay: Anticonvulsant activity in mouse assessed as protection against subcutaneous pentylenetetrazol-induced seizures at 30 mg/kg, ip measured after 4 hrs; assay type: functional, organism-based; outline: as §4
Vibrio harveyi [20] = assay: Antimutagenic activity against Vibrio harveyi BB7 assessed as inhibition of NQNO-induced mutagenicity after 48 hrs; assay type: functional; outline: as §1
Mus musculus [21] = assay: Anticonvulsant activity in mouse assessed as protection against maximal electric shock-induced seizures at 100 mg/kg, ip measured after 4 hrs; assay type: functional, organism-based; outline: as §3
Mus musculus [22] = assay: Anticonvulsant activity in mouse assessed as protection against maximal electric shock-induced seizures at 30 mg/kg, ip measured after 4 hrs; assay type: functional, organism-based; outline: as §3
Mus musculus [23] = assay: Neurotoxicity in mouse at 10 mg/kg, ip after 4 hrs by rotarod test; assay type: toxicity, organism-based; conditions: in vivo
Mus musculus [24] = assay: Neurotoxicity in mouse at 3 mg/kg, ip after 4 hrs by rotarod test; assay type: toxicity, organism-based; conditions: in vivo
Vibrio harveyi [25] = assay: Mutagenicity in Vibrio harveyi BB7M assessed as number of colonies after 48 hrs (reference value: 13 to 14 no_unit); assay type: ADME, organism-based; conditions: in vivo; outline: as §5
[26] = Neurotoxicity in ip dosed mouse after […] by rotarod test; assay type: toxicity, organism-based; conditions: in vivo
[27] = Neurotoxicity in ip dosed mouse by rotarod test; assay type: toxicity, organism-based; conditions: in vivo
Mus musculus [28] = assay: Anticonvulsant activity in ip dosed mouse assessed as protection against maximal electric shock-induced seizures; assay type: functional, organism-based
Outline: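 Compound suspended in 0.5% methylcellulose and given ip to mice; screening doses 30, 100 and 300 mg/kg, read at 0.25–4 h. Protection was defined as abolition of hindlimb tonic extension.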

Mus musculus [29] = assay: Anticonvulsant activity in ip dosed mouse assessed as protection against maximal electric shock-induced seizures measured after […]; assay type: functional
Mus musculus [30] = assay: Anticonvulsant activity in ip dosed mouse assessed as protection against subcutaneous pentylenetetrazol-induced seizures measured after […]; assay type: functional

Which “inhibition (INH)” value (Vibrio harveyi [1]) does the source give for `CC[C@H](CO)NCCOCCOc1c(C)cccc1C` here?
Its value is 56%.

What about the Activity (Mus musculus [2]) of the same molecule?
Its Activity is “Non-toxic”.

What about the Activity (Mus musculus [3]) of the same molecule?
Its Activity is “Active”.

What about the Activity (Mus musculus [4]) of the same molecule?
The Activity was “inactive”.

And the Activity (Mus musculus [5])?
Its Activity is “Non-toxic”.

And the Activity (Vibrio harveyi [6])?
The Activity was 27.

What about the Activity (Mus musculus [7]) of the same molecule?
The Activity was “Non-toxic”.

And the Activity (Mus musculus [8])?
The Activity was “Non-toxic”.

And the Activity (Mus musculus [9])?
Its Activity is “Non-toxic”.

And the Activity (Mus musculus [10])?
The Activity was “inactive”.

And the Activity (Vibrio harveyi [11])?
Its Activity is 26.

And the Activity (Mus musculus [12])?
Its Activity is “inactive”.

What about the Activity (Vibrio harveyi [13]) of the same molecule?
The Activity was 20.

And the “inhibition (INH)” value (Vibrio harveyi [14])?
Its value is 55%.

And the Activity (Mus musculus [15])?
The Activity was “inactive”.

What about the Activity (Mus musculus [16]) of the same molecule?
The Activity was “Toxic”.

What about the “inhibition (INH)” value (Vibrio harveyi [17]) of the same molecule?
Its value is 30%.

What about the Activity (Mus musculus [18]) of the same molecule?
The Activity was “inactive”.

And the Activity (Mus musculus [19])?
The Activity was “inactive”.

What about the “inhibition (INH)” value (Vibrio harveyi [20]) of the same molecule?
Its value is 81%.

What about the Activity (Mus musculus [21]) of the same molecule?
Its Activity is “inactive”.

And the Activity (Mus musculus [22])?
The Activity was “inactive”.

What about the Activity (Mus musculus [23]) of the same molecule?
The Activity was “Non-toxic”.

And the Activity (Mus musculus [24])?
The Activity was “Non-toxic”.

And the Activity (Vibrio harveyi [25])?
Its Activity is 20.

Which results are given for `Cc1cccc(C)c1OCCN[C@H](C)CO`?
TD50 at […] [26]: 29.5 mg/kg; TD50 [27]: 29.5 mg/kg; EC50 (Mus musculus [28]): 5.34 mg/kg; ED50 (Mus musculus [29]): 5.34 mg/kg; ED50 (Mus musculus [30]): > 50 mg/kg

Reference: ChEMBL document CHEMBL3774372, “Design, physico-chemical properties and biological evaluation of some new N-[(phenoxy)alkyl]- and N-{2-[2-(phenoxy)ethoxy]ethyl}aminoalkanols as anticonvulsant agents” (Bioorg Med Chem, 2016)
